The source of these data is ChEMBL document CHEMBL4513216, “Probing the Open Global Health Chemical Diversity Library for Multistage-Active Starting Points for Next-Generation Antimalarials” (ACS Infect Dis, 2020).

The data set in a line: Toxicity liver stage against HepG2, at 10uM. As to conditions: human, HepG2-A16-CD81EGFP cells; read-out: INHIBITION
More on the design: test concentration 10 uM, cell line HepG2-A16-CD81EGFP. In kind it is cell-based. Summed up:
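Uninfected HepG2-A16-CD81EGFP cells, 3 × 10^3 per well, 1536-well, plated on prespotted compound at 10 μM final, parasite-free screening media added to match infected plates; puromycin 10 μM positive, DMSO 0.5% negative; run in parallel with 48 h PbLuc assay at 37 °C, 5% CO2; viability by CellTiter-Glo luminescence, normalized to controls.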
Turning to `COc1cc2c(cc1OC)S(=O)(=O)N(Cc1ccc(C)cc1)C2=O`, the cytotoxicity at 10 µM turned out to be 8.74%.
`Cc1csc(C2NC3(CCCC3)C(=O)N2CC2CC2)n1` (configuration not stated): the cytotoxicity at 10 µM is 3.24%.
Take `Cc1cccc(C(=O)N2CCCC2c2c(C)n[nH]c2C)c1` (configuration not stated): the cytotoxicity at 10 µM came out at 8.58%.
For `COc1ccc(OC)c(C2CCN(C(=O)C3CCS(=O)(=O)CC3)C2)c1` (configuration not stated), the cytotoxicity at 10 µM amounted to 1.21%.
For the compound `Cc1ccc(C(=O)N2C[C@H]3CC[C@@H](C2)N(CC2CCC2)C3)s1`, the cytotoxicity at 10 µM is -4.2%.
In the case of `CCc1nc(C(=O)N2CCCC2)nn1-c1c(Cl)cccc1Cl`, the cytotoxicity at 10 µM is -2.04%.
With `CC(=O)Nc1nc(C(=O)Nc2ccc(F)cc2)cs1`, the cytotoxicity at 10 µM is 6.47%.
Turning to `CCOCC1CN(S(=O)(=O)C2CC2)Cc2nn(C)cc21` (configuration not stated), the cytotoxicity at 10 µM is -112%.
As for `CC(C)c1cc(C(=O)NCCn2nc3ccccn3c2=O)n[nH]1`, the cytotoxicity at 10 µM is -8.5%.
In the case of `CN(C)S(=O)(=O)N1CCCC(c2cccc(Cc3ccc(F)cc3)n2)C1` (configuration not stated), the cytotoxicity at 10 µM was determined as 38.9%.
Consider `CCc1n[nH]c(C2CN(C(=O)c3cscn3)CCO2)n1` (configuration not stated), for which the cytotoxicity at 10 µM is 5.08%.
Take `Cc1noc(C2CCC3(CCN(C(=O)c4ccncn4)CC3)O2)n1` (configuration not stated): the cytotoxicity at 10 µM turned out to be 5.76%.
With `CNC(=O)COC(=O)c1cccc(-n2ccc(C(F)(F)F)n2)c1`, the cytotoxicity at 10 µM was -39.5%.
Take `CCC(C)(N)c1nc(C(C)C)cc(=O)[nH]1` (configuration not stated): the cytotoxicity at 10 µM was found to be 14%.
For `CC(C)(O)CN1CCN(C(=O)COC2CCCCC2)CC1` the value was -2.77%; for `Cc1oncc1C(=O)N1CCC2(CC1)CN(S(C)(=O)=O)c1ccccc12`, 1.47%.
For `CN(C)c1cc2c(nn1)CCN(C(=O)c1cc3c(s1)CCC3)C2` the value was -6.97%; for `COc1cccc(-c2cc(NCc3nc(C)cs3)n(C)n2)c1`, -0.717%.
On to `COc1cc(OCC(=O)NCCc2ccccc2)cc(OC)c1OC`, for which the cytotoxicity at 10 µM was 0.285%.
Take `Cc1nc(C(C)(C)NC(=O)Nc2ccc(C#N)cc2)no1`: the cytotoxicity at 10 µM came out at 13%.
For `Cc1cc(-n2cccn2)ccc1CN1C[C@@H](CN(C)C)[C@@H](CO)C1` the value was -9.4%; for `O=C(NC1CCCC1)O[C@H]1COCCN(c2nc3ccccc3s2)C1`, -0.655%; for `c1nc(N2CCOCC2)sc1-c1cncn1CCCN1CCCCC1`, 0.682%.
Turning to `Cc1cc(C(=O)NC2CCN(CC(N)=O)CC2)nn1C(C)(C)C`, the cytotoxicity at 10 µM was -5.22%.
For the compound `CC(=O)Nc1nc(C)c(S(=O)(=O)NCCc2cccnc2)s1`, the cytotoxicity at 10 µM was -10.5%.
`Cc1c(NC(=O)NCCO)cccc1OC1CCCC1`: the cytotoxicity at 10 µM is -2.25%.
For `CC(=O)C(Cc1ccccc1)NC(=O)CSc1nccn1C1CC1` (configuration not stated) the value was 5.22%.
As to `CC(C)(C)c1nnc(CNc2cc(F)ccc2OCC2CCCO2)o1` (configuration not stated), the cytotoxicity at 10 µM stood at 3.06%.
In the case of `Cc1nc(C2(NCC(=O)NCCc3cccs3)CCCC2)no1`, the cytotoxicity at 10 µM was -2.18%.
`COc1ccc(CNCC2CC2)cc1F`: the cytotoxicity at 10 µM was -22%.
Take `CNC(=O)[C@@H]1C[C@H]2CN(c3ncccn3)C[C@H]2N1C(C)C`: the cytotoxicity at 10 µM was found to be 9.72%.
`Fc1cnc(N2CCn3c(CN4CCCC4)nnc3C2)nc1`: the cytotoxicity at 10 µM is -145%.
Regarding `CCOCCN1CCN(Cc2cccc(C(=O)N(C)C)c2)CC1C` (configuration not stated), the cytotoxicity at 10 µM stood at 3.57%.
As for `O=C(CCN1CCOC(C(F)(F)F)C1)NCc1cccc(Cl)c1` (configuration not stated), the cytotoxicity at 10 µM was 2.04%.
`O=C(COCC1CC1)Nc1ncccc1O`: the cytotoxicity at 10 µM is 11%.
The result for `CCc1cc(N(C)Cc2ccnc(C)c2)n2nc(C)c(C)c2n1` reads 61.6%.
`CCN(CC)C1CCN(C(=O)Nc2cc(F)c(OC)c(F)c2)C1` (configuration not stated): the cytotoxicity at 10 µM was determined as 4.55%.
Turning to `CC(=O)N1CC(C(=O)Nc2cccc(OC(F)F)c2)C1`, the cytotoxicity at 10 µM amounted to 1.22%.
For `CCn1cc2c(n1)C(COC)CN(C(=O)CCOc1ccccc1)C2` (configuration not stated) the value was 0.234%.
As for `O=C(c1ccc2ncsc2c1)N1CCC(C(=O)O)(n2cccn2)CC1`, the cytotoxicity at 10 µM stood at 6.01%.
For `O=C(N1CCOCC1)N1CCC(Nc2ccncn2)CC1`, the cytotoxicity at 10 µM was -57%.
For `c1ccc(Cn2cc(CNCC3CCCN3c3cccnn3)cn2)cc1` (configuration not stated), the cytotoxicity at 10 µM is -4.03%.
For the compound `Cc1nnsc1C(=O)N1CCN(CC2CC2)[C@@H]2CS(=O)(=O)C[C@@H]21`, the cytotoxicity at 10 µM was 0.445%.
As for `CCc1cnc(NCC(C)Oc2cccnc2)nc1` (configuration not stated), the cytotoxicity at 10 µM amounted to 0.977%.
`Cc1nccn1-c1ccc(CN2CC3C[C@@H](O)CN3C[C@@H]2C)cc1` (some centres not stated): the cytotoxicity at 10 µM is 6.26%.
`Cc1nnc([C@@]23CCO[C@@H]2CCN(Cc2scnc2C)C3)o1`: the cytotoxicity at 10 µM is -111%.
Take `O=C(CC1OCCc2ccccc21)NCC1(O)CCCCC1` (configuration not stated): the cytotoxicity at 10 µM was 1.07%.
On to `COCCCN1CC2(CCCN(c3ncnc4[nH]cnc34)C2)CCC1=O` (configuration not stated), for which the cytotoxicity at 10 µM was -2.95%.
On to `Cc1noc(C)c1CN(C)C(=O)CN1CC(c2ccccc2)CC1=O` (configuration not stated), for which the cytotoxicity at 10 µM was -2.4%.
Take `COc1cccc2[nH]cc(CCNC(=O)N3CCOCC3C3CC3)c12` (configuration not stated): the cytotoxicity at 10 µM came out at 12.1%.
Turning to `CCS(=O)(=O)Nc1ccc2oc(C)c(C(=O)OC)c2c1`, the cytotoxicity at 10 µM stood at 5.87%.
Take `CC(C)Oc1cccc(CNC(=O)NC2(CO)CCCC2)c1`: the cytotoxicity at 10 µM was -57.1%.
Turning to `Cn1cc(C(O)CNC(=O)c2cc(Br)ccc2Cl)cn1` (configuration not stated), the cytotoxicity at 10 µM is 2.06%.
On to `CC(NC(=O)NCCCOC1CCCCC1)c1nncn1C` (configuration not stated), for which the cytotoxicity at 10 µM is -7.47%.
The result for `CN(C)CCCNC(=O)c1nc(Cc2c(Cl)cccc2Cl)no1` reads -0.31%; that for `COCc1nc2cc(NCc3ccc(C)o3)ccc2o1`, -9.41%.
For the compound `Cc1nc(-c2ccccc2C)n(CC(=O)NC(C)C)n1`, the cytotoxicity at 10 µM was found to be 7.47%.
The result for `O=C(c1ccsc1)N1CCc2c(nc(-c3ccncc3)[nH]c2=O)C1` reads -1.67%.
Turning to `O[C@H]1CCN(Cc2ccoc2)[C@H]1Cc1cccnc1`, the cytotoxicity at 10 µM came out at 2.36%.
For `Cc1ccsc1C(=O)N1CCC2(CC(C(=O)N(C)C(C)C)=NO2)C1` (configuration not stated) the value was -126%; for `Cc1nc[nH]c1CN1C[C@@H]2OCCN(c3ncccn3)[C@@H]2C1`, -70.4%.
`CN(C)C(=O)CN1CCc2ncnc(NC3CCC3)c2CC1`: the cytotoxicity at 10 µM was -94.4%.
Turning to `Cn1cnnc1C1CCN(C(=O)CCCOc2ccccc2F)CC1`, the cytotoxicity at 10 µM is -6.26%.
In the case of `CCN(C)c1ncnc2c1CCN(C(=O)N1CCCC1)CC2`, the cytotoxicity at 10 µM was -6.9%.
`Cc1ccc(C)c(OCc2nnc(SCC3CCCN(C)C3)o2)c1` (configuration not stated): the cytotoxicity at 10 µM is 5.24%.
For the compound `CN1CCCC1CNC(=O)c1nnn(-c2ccc(F)cc2)c1C1CC1` (configuration not stated), the cytotoxicity at 10 µM was -15.9%.
For `Cn1cnnc1C1CCCN(C(=O)NCc2ccccn2)C1` (configuration not stated), the cytotoxicity at 10 µM came out at 2.83%.
For the compound `Cc1nc2n(n1)CC(NCc1c(Cl)ccc3cccnc13)CC2` (configuration not stated), the cytotoxicity at 10 µM is 0.0383%.
For the compound `CN1C[C@H](NC(=O)c2cscn2)[C@@H]2OCCC[C@@H]21`, the cytotoxicity at 10 µM is -112%.
With `CCn1cnnc1C1CCN(C(=O)c2ccnc(N(C)C)c2)CC1`, the cytotoxicity at 10 µM turned out to be 8.2%.
For `CCN(CC)C(=O)CCNC(=O)N(C)Cc1ccc(SC)c(OC)c1` the value was -7.9%.
With `CCc1nc(N)nc(N2CCCC3(CCOCC3)C2)c1C`, the cytotoxicity at 10 µM is -123%.
